The subject of assay [1] is Cryptococcus neoformans. In words: Antifungal activity against Cryptococcus neoformans var. grubii H99 after 48 hrs by serial dilution method. In kind it is functional. A digest of the protocol:
(§1)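 Broth serial dilution per NCCLS. Medium was RPMI 1640 buffered with 0.165M MOPS, NaHCO3 (0.2%) and NaOH (0.27%). Strains were pre-grown in YPD at 30 °C with shaking. Inoculum 10³ CFU/mL; compounds in DMSO. Plates incubated at 35 °C for 48 h. MIC80 is the concentration giving 80% inhibition.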

A further assay deals with Candida albicans. Nature of the assay: Antifungal activity against Candida albicans SC5314 after 48 hrs by serial dilution method. To be noted: SC5314, 48 h. It is filed as functional. A digest of the protocol: as §1
Assay [2] relates to Cryptococcus neoformans. In words: Antifungal activity against Cryptococcus neoformans var. grubii ATCC 34877 after 48 hrs by serial dilution method. It is filed as functional. The note with it: var. grubii ATCC 34877, 48 h. The essentials: as §1
Assay [3] has as its system Cryptococcus neoformans. In words: Antibiofilm activity against Cryptococcus neoformans var. grubii H99 at 0.062 to 8 ug/mL after 24 hrs by XTT analysis. It is filed as functional, organism-based. A digest of the protocol:
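H99 cells at 1.0×10^6 CFU/mL in RPMI 1640 left to adhere 90 min at 37 °C. Non-adherent cells were removed and the wells washed three times with PBS. Fresh RPMI with drug (0.062-8 µg/mL) or drug-free control was added, then 24 h more at 37 °C. Formation rate by XTT reduction. Means ± SD of three independent experiments; ANOVA and t-test.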

For another assay, the system named is Cryptococcus gattii. In words: Antifungal activity against Cryptococcus gattii ATCC 14116 after 48 hrs by serial dilution method. To be noted: ATCC 14116, 48 h.
Assay [4] deals with Cryptococcus neoformans. Nature of the assay: Fungistatic activity against Cryptococcus neoformans var. grubii H99 at 16 ug/mL up to 48 hrs by time-growth curve assay. In kind it is functional, organism-based. The essentials: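 Exponential-phase H99 cells were resuspended in fresh RPMI 1640 at 2×10^6 cells/mL, drug was added, and cultures were shaken at 200 rpm and 30 °C. Aliquots were removed and counted at 0, 3, 6, 9, 12, 24 and 48 h. The control received DMSO. Three independent experiments were run.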

The subject of assay [5] is Cryptococcus neoformans. In words: Fungicidal activity against Cryptococcus neoformans var. grubii H99 at 16 ug/mL after 48 hrs by time-kill assay. It is filed as functional, organism-based. A digest of the protocol: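 Exponential-phase H99 cells were washed three times in PBS and resuspended in RPMI 1640 at 2×10^6 cells/mL. After drug was added, cultures were shaken at 200 rpm and 30 °C. Samples were taken at 0, 6, 12, 24 and 48 h, diluted, and plated on SDA agar. Viable counts were read after 48 h at 30 °C.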

MIC80 and Activity data for twelve compounds are collected here from ChEMBL document CHEMBL4368921, “Discovery of novel simplified isoxazole derivatives of sampangine as potent anti-cryptococcal agents” (2019).

Values after ≈ are worked out from the molar mass of the structure shown. Active and inactive are the calls of the source. The calls are words filed in the database; no cut-off is given here. Some results are limits rather than exact numbers.

In general, MIC80 refers to an inhibitory concentration at the 80% level, which refers to growth in some studies and to a panel of isolates in others. Low values mean greater potency, high ones weaker potency.

Turning to `O=C1c2ccsc2C(=O)c2c(-c3ccc(Br)cc3)noc21`, the MIC80 against Cryptococcus neoformans [1] and against Candida albicans was over 64 µg/mL each time.
Regarding `CCCc1noc2c1C(=O)c1sccc1C2=O`, the MIC80 is 0.12 µg/mL (≈ 0.485 µM) against Cryptococcus neoformans [1], 4 µg/mL (≈ 16.2 µM) against Candida albicans, 0.12 µg/mL (≈ 0.485 µM) with Cryptococcus neoformans [2] and 0.25 µg/mL (≈ 1.01 µM) with Cryptococcus gattii. Also, the result in the assay on Cryptococcus neoformans [3] was Active.
Turning to `Cn1cccc1-c1noc2c1C(=O)c1sccc1C2=O`, the MIC80 with Cryptococcus neoformans [1] is 4 µg/mL (≈ 14.1 µM); with Candida albicans, 16 µg/mL (≈ 56.3 µM).
Regarding `OC(Cn1cncn1)(Cn1cncn1)c1ccc(F)cc1F` [FLUCONAZOLE], the MIC80 is 2 µg/mL (≈ 6.53 µM) against Cryptococcus neoformans [1], 0.25 µg/mL (≈ 0.816 µM) with Candida albicans, 8 µg/mL (≈ 26.1 µM) with Cryptococcus neoformans [2] and 8 µg/mL (≈ 26.1 µM) against Cryptococcus gattii. For the same compound, in the assay with Cryptococcus neoformans [4], the outcome was Active. Moreover, the result in the assay with Cryptococcus neoformans [5] was inactive.
On to `O=C1c2ccsc2C(=O)c2c(-c3ccncc3)noc21`, for which the MIC80 with Cryptococcus neoformans [1] is 0.25 µg/mL (≈ 0.886 µM); in the assay with Candida albicans it was 8 µg/mL (≈ 28.3 µM); against Cryptococcus neoformans [2], 0.5 µg/mL (≈ 1.77 µM); in the assay on Cryptococcus gattii, 1 µg/mL (≈ 3.54 µM).
In the same order, the values of `COCc1noc2c1C(=O)c1sccc1C2=O` are 0.25 µg/mL (≈ 1 µM), 8 µg/mL (≈ 32.1 µM), 0.25 µg/mL (≈ 1 µM) and 0.5 µg/mL (≈ 2.01 µM).
Consider `O=C1c2ccsc2C(=O)c2c(-c3ccccn3)noc21`, for which the MIC80 with Cryptococcus neoformans [1] was 0.25 µg/mL (≈ 0.886 µM); against Candida albicans it was 8 µg/mL (≈ 28.3 µM).
On the same counts, the results for `O=C1c2ccsc2C(=O)c2c(-c3cccc(Br)c3)noc21` are over 64 µg/mL and over 64 µg/mL.
In the same order, the values of `O=C1c2ccsc2C(=O)c2c(-c3ccccc3Br)noc21` are 0.25 µg/mL (≈ 0.694 µM) and over 64 µg/mL.
As for `C[C@@H]1[C@H](O)[C@@H](C)/C=C/C=C/C=C/C=C/C=C/C=C/C=C/[C@H](O[C@@H]2O[C@H](C)[C@@H](O)[C@H](N)[C@@H]2O)C[C@@H]2O[C@](O)(C[C@@H](O)C[C@@H](O)[C@H](O)CC[C@@H](O)C[C@@H](O)CC(=O)O[C@H]1C)C[C@H](O)[C@H]2C(=O)O`, the result in the assay on Cryptococcus neoformans [3] was Active.
Turning to `C[C@@H](c1ncncc1F)[C@](O)(Cn1cncn1)c1ccc(F)cc1F` [VORICONAZOLE], the MIC80 with Cryptococcus neoformans [1], in the assay with Candida albicans, in the assay on Cryptococcus neoformans [2] and with Cryptococcus gattii was 0.12 µg/mL (≈ 0.344 µM) in each case.
With `Cc1ccc(-c2noc3c2C(=O)c2sccc2C3=O)cc1`, the MIC80 was 1 µg/mL (≈ 3.39 µM) in the assay on Cryptococcus neoformans [1] and over 64 µg/mL in the assay on Candida albicans.
